According to ChEMBL document CHEMBL5303300, “EUbOPEN Chemogenomics Library - Multiplex” (2023):
Where “and” joins values, the source holds several entries; their conditions need not be identical. Equal entries are not always repeated.

Key:
Assay type in all cases: toxicity, cell-based
[1] = tested on: Fibroblast; assay: Multiplex assay against human fibroblast; conditions: number of replicates 2
Procedure, shortened: (§1)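 Imaging took place on a CQ1 microscope at 37°C and 5% CO2 once compound had been added to live cells stained at seeding with Hoechst33342, BioTracker Green Microtubule Cytoskeleton Dye, MitoTracker Red and Annexin V Alexa Fluor 680. CellPathfinder machine-learning gating classed cells as Hoechst high-intensity objects or normal cells, classed normal cells as having healthy, pyknosed or fragmented nuclei, and classed pyknosed cells as mitotic or apoptotic. Tubulin, mitochondrial-mass and membrane-permeability phenotypes are per cents of the healthy-nucleus cells.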

[2] = tested on: HEK-293T; assay: Multiplex assay against HEK293T; conditions: human, number of replicates 2; procedure, shortened: as §1
[3] = tested on: U2OS; assay: Multiplex assay against U2OS; conditions: human, number of replicates 2; procedure, shortened: as §1
[4] = 12 h, 1 µM, compound concentration 1 uM
[5] = 12 h, 10 µM, compound concentration 10 uM
[6] = 24 h, 1 µM, compound concentration 1 uM
[7] = 24 h, 10 µM, compound concentration 10 uM
[8] = 48 h, 1 µM, compound concentration 1 uM
[9] = 48 h, 10 µM, compound concentration 10 uM

O=C(Nc1ccnc(NC(=O)C2CC2)c1)c1c(Cl)cccc1Cl
Population Apoptotic (%) [1, 4]: 47% and 27% | Population Fragmented Nuclei (%) [1, 4]: 6% and 9% | Population Healthy Nuclei (%) [1, 4]: 65% and 67% | Population Hoechst High Intensity Objects (%) [1, 4]: 0% | Population Membrane Permeable-Phenotype (%) [1, 4]: 5% and 7% | Population Mitochondria Different-Phenotype (%) [1, 4]: 0% | Population Mitotic Cells (%) [1, 4]: 52% and 72% | Population Normal (%) [1, 4]: 100% | Population Pyknosed Nuclei (%) [1, 4]: 27% and 23% | Population Tubulin-Different-Phenotype (%) [1, 4]: 9% and 6% | Total Cell Count [1, 4]: 145 and 189 | Population Apoptotic (%) [1, 5]: 55% and 72% | Population Fragmented Nuclei (%) [1, 5]: 9% and 14% | Population Healthy Nuclei (%) [1, 5]: 78% and 77% | Population Hoechst High Intensity Objects (%) [1, 5]: 0% | Population Membrane Permeable-Phenotype (%) [1, 5]: 2% | Population Mitochondria Different-Phenotype (%) [1, 5]: 0% | Population Mitotic Cells (%) [1, 5]: 44% and 27% | Population Normal (%) [1, 5]: 100% | Population Pyknosed Nuclei (%) [1, 5]: 11% and 8% | Population Tubulin-Different-Phenotype (%) [1, 5]: 7% and 6% | Total Cell Count [1, 5]: 244 and 215 | Population Apoptotic (%) [1, 6]: 60% and 48% | Population Fragmented Nuclei (%) [1, 6]: 13% and 7% | Population Healthy Nuclei (%) [1, 6]: 60% and 70% | Population Hoechst High Intensity Objects (%) [1, 6]: 0% | Population Membrane Permeable-Phenotype (%) [1, 6]: 7% | Population Mitochondria Different-Phenotype (%) [1, 6]: 1% and 0% | Population Mitotic Cells (%) [1, 6]: 40% and 51% | Population Normal (%) [1, 6]: 100% | Population Pyknosed Nuclei (%) [1, 6]: 26% and 21% | Population Tubulin-Different-Phenotype (%) [1, 6]: 14% and 9% | Total Cell Count [1, 6]: 150 and 188 | Population Apoptotic (%) [1, 7]: 59% and 70% | Population Fragmented Nuclei (%) [1, 7]: 8% and 17% | Population Healthy Nuclei (%) [1, 7]: 82% and 74% | Population Hoechst High Intensity Objects (%) [1, 7]: 0% | Population Membrane Permeable-Phenotype (%) [1, 7]: 2% and 3% | Population Mitochondria Different-Phenotype (%) [1, 7]: 0% | Population Mitotic Cells (%) [1, 7]: 40% and 29% | Population Normal (%) [1, 7]: 99% | Population Pyknosed Nuclei (%) [1, 7]: 9% and 8% | Population Tubulin-Different-Phenotype (%) [1, 7]: 4% and 8% | Total Cell Count [1, 7]: 232 and 213 | Population Apoptotic (%) [1, 8]: 67% and 60% | Population Fragmented Nuclei (%) [1, 8]: 17% and 16% | Population Healthy Nuclei (%) [1, 8]: 53% and 65% | Population Hoechst High Intensity Objects (%) [1, 8]: 0% | Population Membrane Permeable-Phenotype (%) [1, 8]: 4% and 6% | Population Mitochondria Different-Phenotype (%) [1, 8]: 0% | Population Mitotic Cells (%) [1, 8]: 32% and 40% | Population Normal (%) [1, 8]: 99% and 100% | Population Pyknosed Nuclei (%) [1, 8]: 28% and 17% | Total Cell Count [1, 8]: 170 and 199 | Population Apoptotic (%) [1, 9]: 56% and 44% | Population Fragmented Nuclei (%) [1, 9]: 9% and 24% | Population Healthy Nuclei (%) [1, 9]: 81% and 71% | Population Hoechst High Intensity Objects (%) [1, 9]: 0% | Population Membrane Permeable-Phenotype (%) [1, 9]: 2% and 1% | Population Mitochondria Different-Phenotype (%) [1, 9]: 0% | Population Mitotic Cells (%) [1, 9]: 43% and 55% | Population Normal (%) [1, 9]: 100% | Population Pyknosed Nuclei (%) [1, 9]: 9% and 3% | Population Tubulin-Different-Phenotype (%) [1, 9]: 10% and 8% | Total Cell Count [1, 9]: 239 and 229 | Population Apoptotic (%) [2, 4]: 42% and 49% | Population Fragmented Nuclei (%) [2, 4]: 3% and 2% | Population Healthy Nuclei (%) [2, 4]: 81% and 83% | Population Hoechst High Intensity Objects (%) [2, 4]: 9% and 5% | Population Membrane Permeable-Phenotype (%) [2, 4]: 3% and 7% | Population Mitochondria Different-Phenotype (%) [2, 4]: 11% and 10% | Population Mitotic Cells (%) [2, 4]: 57% and 50% | Population Normal (%) [2, 4]: 90% and 94% | Population Pyknosed Nuclei (%) [2, 4]: 15% and 14% | Population Tubulin-Different-Phenotype (%) [2, 4]: 43% and 37% | Total Cell Count [2, 4]: 735 and 602 | Population Apoptotic (%) [2, 5]: 55% and 57% | Population Fragmented Nuclei (%) [2, 5]: 3% and 2% | Population Healthy Nuclei (%) [2, 5]: 92% and 91% | Population Hoechst High Intensity Objects (%) [2, 5]: 3% | Population Membrane Permeable-Phenotype (%) [2, 5]: 5% and 3% | Population Mitochondria Different-Phenotype (%) [2, 5]: 8% and 9% | Population Mitotic Cells (%) [2, 5]: 44% and 42% | Population Normal (%) [2, 5]: 96% | Population Pyknosed Nuclei (%) [2, 5]: 3% and 5% | Population Tubulin-Different-Phenotype (%) [2, 5]: 32% and 35% | Total Cell Count [2, 5]: 713 and 727 | Population Apoptotic (%) [2, 6]: 37% and 50% | Population Fragmented Nuclei (%) [2, 6]: 4% | Population Healthy Nuclei (%) [2, 6]: 84% and 85% | Population Hoechst High Intensity Objects (%) [2, 6]: 5% and 6% | Population Membrane Permeable-Phenotype (%) [2, 6]: 4% and 3% | Population Mitochondria Different-Phenotype (%) [2, 6]: 3% | Population Mitotic Cells (%) [2, 6]: 62% and 50% | Population Normal (%) [2, 6]: 94% and 93% | Population Pyknosed Nuclei (%) [2, 6]: 10% and 9% | Population Tubulin-Different-Phenotype (%) [2, 6]: 17% and 19% | Total Cell Count [2, 6]: 1049 and 883 | Population Apoptotic (%) [2, 7]: 42% and 69% | Population Fragmented Nuclei (%) [2, 7]: 3% and 5% | Population Healthy Nuclei (%) [2, 7]: 92% and 90% | Population Hoechst High Intensity Objects (%) [2, 7]: 4% and 3% | Population Membrane Permeable-Phenotype (%) [2, 7]: 1% | Population Mitochondria Different-Phenotype (%) [2, 7]: 2% and 3% | Population Mitotic Cells (%) [2, 7]: 57% and 30% | Population Normal (%) [2, 7]: 95% and 96% | Population Pyknosed Nuclei (%) [2, 7]: 3% and 4% | Population Tubulin-Different-Phenotype (%) [2, 7]: 14% and 15% | Total Cell Count [2, 7]: 757 and 769 | Population Apoptotic (%) [2, 8]: 19% and 24% | Population Fragmented Nuclei (%) [2, 8]: 9% and 7% | Population Healthy Nuclei (%) [2, 8]: 85% and 87% | Population Hoechst High Intensity Objects (%) [2, 8]: 7% | Population Membrane Permeable-Phenotype (%) [2, 8]: 3% and 4% | Population Mitochondria Different-Phenotype (%) [2, 8]: 0% and 1% | Population Mitotic Cells (%) [2, 8]: 80% and 75% | Population Normal (%) [2, 8]: 92% | Population Pyknosed Nuclei (%) [2, 8]: 4% | Population Tubulin-Different-Phenotype (%) [2, 8]: 10% and 11% | Total Cell Count [2, 8]: 2441 and 1608 | Population Apoptotic (%) [2, 9]: 38% and 32% | Population Fragmented Nuclei (%) [2, 9]: 11% | Population Healthy Nuclei (%) [2, 9]: 86% and 85% | Population Hoechst High Intensity Objects (%) [2, 9]: 6% and 5% | Population Membrane Permeable-Phenotype (%) [2, 9]: 1% and 0% | Population Mitochondria Different-Phenotype (%) [2, 9]: 2% | Population Mitotic Cells (%) [2, 9]: 61% and 67% | Population Normal (%) [2, 9]: 93% and 94% | Population Pyknosed Nuclei (%) [2, 9]: 2% and 3% | Population Tubulin-Different-Phenotype (%) [2, 9]: 8% and 7% | Total Cell Count [2, 9]: 1085 and 965 | Population Apoptotic (%) [3, 4]: 33% and 84% | Population Hoechst High Intensity Objects (%) [3, 4]: 0% | Population Membrane Permeable-Phenotype (%) [3, 4]: 4% and 3% | Population Mitochondria Different-Phenotype (%) [3, 4]: 0% and 4% | Population Normal (%) [3, 4]: 100% | Population Tubulin-Different-Phenotype (%) [3, 4]: 81% and 83% | Total Cell Count [3, 4]: 114 and 143 | Population Apoptotic (%) [3, 5]: 60% and 58% | Population Healthy Nuclei (%) [3, 5]: 36% and 74% | Population Hoechst High Intensity Objects (%) [3, 5]: 0% | Population Mitochondria Different-Phenotype (%) [3, 5]: 14% and 0% | Population Mitotic Cells (%) [3, 5]: 40% and 41% | Population Normal (%) [3, 5]: 100% | Population Pyknosed Nuclei (%) [3, 5]: 26% and 19% | Population Tubulin-Different-Phenotype (%) [3, 5]: 71% and 58% | Population Apoptotic (%) [3, 6]: 60% and 90% | Population Hoechst High Intensity Objects (%) [3, 6]: 0% | Population Membrane Permeable-Phenotype (%) [3, 6]: 4% and 3% | Population Mitochondria Different-Phenotype (%) [3, 6]: 0% and 2% | Population Normal (%) [3, 6]: 99% and 100% | Population Pyknosed Nuclei (%) [3, 6]: 3% and 12% | Population Tubulin-Different-Phenotype (%) [3, 6]: 76% and 90% | Total Cell Count [3, 6]: 131 and 182 | Population Apoptotic (%) [3, 7]: 66% and 87% | Population Healthy Nuclei (%) [3, 7]: 32% and 62% | Population Hoechst High Intensity Objects (%) [3, 7]: 0% | Population Mitochondria Different-Phenotype (%) [3, 7]: 10% and 0% | Population Mitotic Cells (%) [3, 7]: 33% and 12% | Population Normal (%) [3, 7]: 100% | Population Pyknosed Nuclei (%) [3, 7]: 19% and 29% | Population Tubulin-Different-Phenotype (%) [3, 7]: 70% and 66% | Population Apoptotic (%) [3, 8]: 75% and 76% | Population Healthy Nuclei (%) [3, 8]: 32% and 82% | Population Hoechst High Intensity Objects (%) [3, 8]: 0% | Population Membrane Permeable-Phenotype (%) [3, 8]: 5% and 1% | Population Mitochondria Different-Phenotype (%) [3, 8]: 2% and 1% | Population Mitotic Cells (%) [3, 8]: 25% and 23% | Population Normal (%) [3, 8]: 99% and 100% | Population Pyknosed Nuclei (%) [3, 8]: 3% and 10% | Population Tubulin-Different-Phenotype (%) [3, 8]: 89% and 92% | Population Apoptotic (%) [3, 9]: 100% and 80% | Population Hoechst High Intensity Objects (%) [3, 9]: 0% | Population Membrane Permeable-Phenotype (%) [3, 9]: 16% and 14% | Population Mitochondria Different-Phenotype (%) [3, 9]: 16% and 6% | Population Mitotic Cells (%) [3, 9]: 0% and 20% | Population Normal (%) [3, 9]: 100% and 99% | Population Pyknosed Nuclei (%) [3, 9]: 23% and 35% | Population Tubulin-Different-Phenotype (%) [3, 9]: 50% and 68%
